What was measured:
[1] = system: L1210; test: Compound was tested for its ability to inhibit L1210 cell growth after 72 hr at 100 uM concentration; type: functional; details: Mus musculus, L1210, 72 h
Summary of the method: (§1)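 L1210 cells are grown as stationary suspension cultures in Fishers medium with 10% heat-inactivated horse serum. Drug exposure is continuous for 72 h. Cell number is counted with a Coulter counter. Percent inhibition is calculated against untreated control cultures.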

[2] = target: T1, Uridine-cytidine kinase 1 (Mus musculus, UniProt P52623); test: Binding affinity to uridine kinase from L1210. was determined from the dixon plot
T1 sequence (P52623 whole entry): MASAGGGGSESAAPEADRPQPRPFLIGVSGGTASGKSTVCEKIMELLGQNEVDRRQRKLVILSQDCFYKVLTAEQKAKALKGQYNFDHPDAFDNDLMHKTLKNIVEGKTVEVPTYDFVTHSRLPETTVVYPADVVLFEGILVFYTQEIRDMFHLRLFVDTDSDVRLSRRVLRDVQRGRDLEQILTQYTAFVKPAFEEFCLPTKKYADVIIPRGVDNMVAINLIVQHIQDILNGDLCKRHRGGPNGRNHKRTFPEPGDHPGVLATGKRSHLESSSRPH
Summary of the method: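 Uridine kinase from L1210 cells. Uridine is used at 10, 40 and 200 μM, with inhibitor at 1, 0.5, 0.2 and 0.1 mM. Ki is taken from Dixon plots.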

[3] = target: T2, Uridine-cytidine kinase 1 (Mus musculus) (UniProt P52623); test: Inhibition of uridine kinase from L1210 cells was evaluated by measuring the retention of phosphorylated product on DE81 filter papers at 1000 uM; type: functional, cell-based
T2 sequence (whole entry): T1 sequence (P52623 whole entry)

[4] = system: L1210; test: Compound was tested for its ability to inhibit L1210 cell growth after 72 hr at 0.03 uM concentration; type: functional; details: Mus musculus, L1210, 72 h; summary of the method: as §1
[5] = system: L1210; test: Compound was tested for its ability to inhibit L1210 cell growth after 72 hr at 500 uM concentration; type: functional; details: Mus musculus, L1210, 72 h; summary of the method: as §1
[6] = system: L1210; test: Compound was tested for its ability to inhibit L1210 cell growth after 72 hr at 1000 uM concentration; type: functional; details: Mus musculus, L1210, 72 h; summary of the method: as §1
[7] = target: T2, Uridine-cytidine kinase 1 (Mus musculus); test: Inhibition of uridine kinase from L1210 cells was evaluated by measuring the retention of phosphorylated product on DE81 filter papers at 100 uM; type: functional, cell-based

Ki [2]	inhibition [3]	inhibition [7]	SMILES	inhibition at 100 µM [1]	inhibition at 0.03 µM [4]	inhibition at 500 µM [5]	inhibition at 1000 µM [6]
60 µM	89%	57%	Nc1ccn([C@@H]2C=C(CO)[C@@H](O)[C@H]2O)c(=O)n1	99%	58%	96%	99%
	78%	35%	O=c1ccn([C@@H]2C=C(CO)[C@@H](O)[C@H]2O)c(=O)[nH]1	2%		12%	36%

From ChEMBL document CHEMBL1122524, “Cyclopentenyluridine and cyclopentenylcytidine analogues as inhibitors of uridine-cytidine kinase” (J Med Chem, 1984)
